46 compounds from ChEMBL document CHEMBL1139464, “SAR and 3D-QSAR studies on thiadiazolidinone derivatives: exploration of structural requirements for glycogen synthase kinase 3 inhibitors” (J Med Chem, 2005) can be followed below.

Structures are written as SMILES.

In general, IC50 refers to the midpoint of a concentration-inhibition curve. In general, inhibition refers to how much of the control response was suppressed.

Experiment [1] has as its target Glycogen synthase kinase-3 (Oryctolagus cuniculus). In words: Inhibition of rabbit GSK3.
The target in experiment [2] is Dual specificity mitogen-activated protein kinase kinase 1 (Homo sapiens) (UniProt Q02750). Put plainly: Inhibition of MEK1K at 10 uM. The method in brief: (§1)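 Pan-kinase selectivity screen run at an outside lab using previously described assays for each kinase. Activated kinase phosphorylates its appropriate peptide or protein substrate with test substance at 10 µM. Percent inhibition is taken against control incubations in which the inhibitor is replaced by DMSO, with staurosporine as reference. Reported as the mean of duplicate determinations.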

Experiment [3] has as its target Tyrosine-protein kinase ABL1 (Homo sapiens) (UniProt P00519). In words: Inhibition of Abl kinase at 10 uM. The method in brief: as §1
The target in experiment [4] is CaM kinase II (Homo sapiens) (UniProt Q13557+Q13555+Q13554+Q9UQM7). Put plainly: Inhibition of CAMK2 at 10 uM. In kind it is protein assay. The procedure, abridged:
as §1

Experiment [5] has as its target Epidermal growth factor receptor (Homo sapiens) (UniProt P00533). Put plainly: Inhibition of EGF tyrosine kinase at 10 uM. The method in brief:
as §1

The target in experiment [6] is Insulin receptor (Homo sapiens) (UniProt P06213). Put plainly: Inhibition of IRK at 10 uM. The method in brief:
as §1

Experiment [7] concerns the target Mitogen-activated protein kinase; ERK1/ERK2 (Homo sapiens) (UniProt P27361+P28482). In words: Inhibition of MAPK at 10 uM. In kind it is protein assay. The method in brief: as §1
For experiment [8], the target named is Tyrosine-protein kinase Lck (Homo sapiens) (UniProt P06239). In words: Inhibition of protein kinase p56 at 10 uM. The method in brief: as §1
Sequence of Tyrosine-protein kinase Lck (Homo sapiens) (P06239 2-509 limits assumed): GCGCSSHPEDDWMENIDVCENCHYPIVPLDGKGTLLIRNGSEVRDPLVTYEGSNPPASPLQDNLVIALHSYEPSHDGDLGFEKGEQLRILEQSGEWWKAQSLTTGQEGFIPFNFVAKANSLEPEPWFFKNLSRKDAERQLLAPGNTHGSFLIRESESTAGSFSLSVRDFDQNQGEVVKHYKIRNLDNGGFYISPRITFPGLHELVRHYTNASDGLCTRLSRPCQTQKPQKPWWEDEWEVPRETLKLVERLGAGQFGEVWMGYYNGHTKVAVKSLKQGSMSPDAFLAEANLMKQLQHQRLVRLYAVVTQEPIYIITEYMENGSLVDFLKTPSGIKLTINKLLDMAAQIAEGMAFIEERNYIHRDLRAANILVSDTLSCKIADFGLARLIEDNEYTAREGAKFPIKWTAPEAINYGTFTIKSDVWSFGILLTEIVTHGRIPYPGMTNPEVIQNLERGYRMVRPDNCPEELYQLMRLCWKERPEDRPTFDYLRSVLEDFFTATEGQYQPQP

Sequence of Mitogen-activated protein kinase; ERK1/ERK2 (Homo sapiens) (P27361 whole entry, looked up): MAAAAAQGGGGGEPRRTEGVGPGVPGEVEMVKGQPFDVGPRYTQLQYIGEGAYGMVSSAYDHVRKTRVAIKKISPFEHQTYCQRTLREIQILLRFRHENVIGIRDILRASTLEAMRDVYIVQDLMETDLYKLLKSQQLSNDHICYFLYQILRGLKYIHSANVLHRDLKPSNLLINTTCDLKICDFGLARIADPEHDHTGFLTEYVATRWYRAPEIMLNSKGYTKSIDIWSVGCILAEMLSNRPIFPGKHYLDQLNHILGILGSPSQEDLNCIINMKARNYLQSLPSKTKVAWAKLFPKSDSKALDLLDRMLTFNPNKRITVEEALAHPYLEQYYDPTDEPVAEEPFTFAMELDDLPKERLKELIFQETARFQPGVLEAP
Sequence of Mitogen-activated protein kinase; ERK1/ERK2 (Homo sapiens) (P28482 whole entry, looked up): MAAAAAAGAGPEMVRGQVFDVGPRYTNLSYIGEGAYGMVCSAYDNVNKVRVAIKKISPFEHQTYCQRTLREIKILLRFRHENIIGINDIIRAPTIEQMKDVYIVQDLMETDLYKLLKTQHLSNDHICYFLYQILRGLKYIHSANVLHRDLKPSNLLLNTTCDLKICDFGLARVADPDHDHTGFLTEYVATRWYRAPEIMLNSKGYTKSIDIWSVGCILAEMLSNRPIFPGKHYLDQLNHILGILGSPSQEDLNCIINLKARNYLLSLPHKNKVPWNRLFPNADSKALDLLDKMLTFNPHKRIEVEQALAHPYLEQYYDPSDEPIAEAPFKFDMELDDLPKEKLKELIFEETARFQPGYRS
Sequence of Insulin receptor (Homo sapiens) (P06213 28-758 limits assumed): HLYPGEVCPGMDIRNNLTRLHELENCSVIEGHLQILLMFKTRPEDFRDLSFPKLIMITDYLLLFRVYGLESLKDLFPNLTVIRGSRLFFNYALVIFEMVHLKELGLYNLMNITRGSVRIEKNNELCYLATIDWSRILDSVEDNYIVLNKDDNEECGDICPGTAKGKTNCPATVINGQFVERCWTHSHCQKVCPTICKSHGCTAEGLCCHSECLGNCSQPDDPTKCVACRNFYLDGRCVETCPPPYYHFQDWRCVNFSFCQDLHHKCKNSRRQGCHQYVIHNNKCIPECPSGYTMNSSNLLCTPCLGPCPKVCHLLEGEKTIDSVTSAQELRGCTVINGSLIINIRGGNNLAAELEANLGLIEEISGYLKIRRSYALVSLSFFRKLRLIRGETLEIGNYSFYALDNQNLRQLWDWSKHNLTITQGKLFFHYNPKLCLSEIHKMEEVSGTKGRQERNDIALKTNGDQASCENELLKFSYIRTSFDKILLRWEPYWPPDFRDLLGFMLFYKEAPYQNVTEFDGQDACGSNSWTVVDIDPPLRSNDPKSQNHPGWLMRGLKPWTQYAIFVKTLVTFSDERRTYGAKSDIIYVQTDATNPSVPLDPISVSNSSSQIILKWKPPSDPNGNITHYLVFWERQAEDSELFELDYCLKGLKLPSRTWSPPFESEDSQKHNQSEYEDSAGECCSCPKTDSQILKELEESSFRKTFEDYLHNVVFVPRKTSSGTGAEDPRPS
Sequence of Insulin receptor (Homo sapiens) (P06213 763-1382 limits assumed): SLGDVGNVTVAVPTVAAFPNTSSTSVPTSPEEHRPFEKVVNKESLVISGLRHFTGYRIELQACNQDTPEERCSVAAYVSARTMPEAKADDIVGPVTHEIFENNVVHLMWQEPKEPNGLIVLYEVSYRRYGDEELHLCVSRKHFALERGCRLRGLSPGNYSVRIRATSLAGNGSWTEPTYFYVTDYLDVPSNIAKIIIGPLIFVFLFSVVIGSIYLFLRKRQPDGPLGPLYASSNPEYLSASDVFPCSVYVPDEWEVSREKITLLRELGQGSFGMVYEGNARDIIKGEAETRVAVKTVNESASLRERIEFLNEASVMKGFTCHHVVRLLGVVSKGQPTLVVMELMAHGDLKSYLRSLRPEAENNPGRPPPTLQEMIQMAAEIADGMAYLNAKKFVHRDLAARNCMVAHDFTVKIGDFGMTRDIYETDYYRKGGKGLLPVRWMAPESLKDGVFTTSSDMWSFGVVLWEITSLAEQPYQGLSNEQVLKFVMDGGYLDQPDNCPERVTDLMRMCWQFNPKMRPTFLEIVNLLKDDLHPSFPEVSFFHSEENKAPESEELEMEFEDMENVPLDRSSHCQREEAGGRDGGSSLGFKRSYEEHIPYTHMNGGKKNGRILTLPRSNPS
Sequence of Tyrosine-protein kinase ABL1 (Homo sapiens) (P00519 whole entry): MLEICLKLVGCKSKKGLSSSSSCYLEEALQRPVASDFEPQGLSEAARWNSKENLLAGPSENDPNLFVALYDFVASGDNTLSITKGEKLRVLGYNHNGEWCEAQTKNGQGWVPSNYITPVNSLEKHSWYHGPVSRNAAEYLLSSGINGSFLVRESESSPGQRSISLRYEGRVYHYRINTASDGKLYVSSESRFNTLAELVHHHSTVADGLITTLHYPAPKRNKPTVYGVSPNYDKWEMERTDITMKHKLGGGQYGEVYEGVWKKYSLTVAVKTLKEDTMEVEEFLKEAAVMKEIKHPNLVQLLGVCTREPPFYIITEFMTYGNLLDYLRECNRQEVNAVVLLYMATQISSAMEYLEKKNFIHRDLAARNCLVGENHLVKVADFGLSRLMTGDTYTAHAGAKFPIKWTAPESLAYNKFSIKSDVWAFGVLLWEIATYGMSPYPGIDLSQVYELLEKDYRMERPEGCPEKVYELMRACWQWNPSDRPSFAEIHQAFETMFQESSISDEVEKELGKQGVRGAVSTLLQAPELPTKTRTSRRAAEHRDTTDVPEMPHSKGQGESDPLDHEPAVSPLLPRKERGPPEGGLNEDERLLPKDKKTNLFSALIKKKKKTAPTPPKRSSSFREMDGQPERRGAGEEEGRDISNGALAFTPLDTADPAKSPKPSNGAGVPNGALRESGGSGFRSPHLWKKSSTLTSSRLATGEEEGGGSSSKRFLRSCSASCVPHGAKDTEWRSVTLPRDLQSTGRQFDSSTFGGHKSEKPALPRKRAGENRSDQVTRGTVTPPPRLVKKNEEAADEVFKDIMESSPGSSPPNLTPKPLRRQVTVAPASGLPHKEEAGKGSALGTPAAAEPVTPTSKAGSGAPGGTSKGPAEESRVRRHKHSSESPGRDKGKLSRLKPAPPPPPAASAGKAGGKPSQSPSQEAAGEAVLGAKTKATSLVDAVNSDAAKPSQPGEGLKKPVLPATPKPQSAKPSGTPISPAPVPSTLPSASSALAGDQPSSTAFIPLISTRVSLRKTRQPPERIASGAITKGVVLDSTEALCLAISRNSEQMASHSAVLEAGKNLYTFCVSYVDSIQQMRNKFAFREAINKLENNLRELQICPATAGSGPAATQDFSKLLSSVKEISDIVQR
Sequence of Dual specificity mitogen-activated protein kinase kinase 1 (Homo sapiens) (Q02750 whole entry): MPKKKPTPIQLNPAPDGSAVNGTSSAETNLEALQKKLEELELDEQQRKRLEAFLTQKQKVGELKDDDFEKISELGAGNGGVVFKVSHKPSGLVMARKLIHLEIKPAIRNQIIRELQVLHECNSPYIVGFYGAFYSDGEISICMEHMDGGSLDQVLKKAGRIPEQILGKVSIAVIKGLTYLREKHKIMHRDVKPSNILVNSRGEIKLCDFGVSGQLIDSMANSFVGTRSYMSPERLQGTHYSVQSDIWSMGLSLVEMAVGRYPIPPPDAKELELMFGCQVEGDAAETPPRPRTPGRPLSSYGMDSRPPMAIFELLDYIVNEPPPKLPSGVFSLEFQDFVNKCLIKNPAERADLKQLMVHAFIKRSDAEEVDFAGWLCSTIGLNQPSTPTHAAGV

In experiment [1], `C1=CCN(Cc2ccccc2)C1` yielded a 50% inhibitory concentration (IC50) above 100 µM. As for `O=C1CSC(=S)N1CCc1ccccc1`, the concentration for half-maximal inhibition (IC50) in experiment [1] was 35 µM. Still for that read-out and setting: for `Cn1sc(=O)n(-c2cccc(Br)c2)c1=O` the value was 4 µM; for `O=C1CNC(=O)N1` [HYDANTOIN], 100 µM.

Consider `CCn1sc(=O)n(-c2ccc([N+](=O)[O-])cc2)c1=O`, for which the inhibition was below 10% in experiment [2]; below 10% in experiment [3]; below 10% in experiment [4]; 40% in experiment [5]; 46% in experiment [6]; 10% in experiment [7]. For the same compound, the IC50 in experiment [1] was determined as 8.5 µM. Turning to `CCn1c(=O)sn(C2CCCCC2)c1=O`, the inhibition was below 10% in experiment [2]; below 10% in experiment [8]; below 10% in experiment [3]; 23% in experiment [4]; below 10% in experiment [5]; below 10% in experiment [6]. The compound further yielded an inhibition in experiment [7] below 10%. Moreover, the 50% inhibitory concentration (IC50) in experiment [1] turned out to be 10 µM. As to `O=C(O)CN1C(=O)CSC1=S` [RHODANINE-3-ACETIC ACID], the 50% inhibitory concentration (IC50) in experiment [1] is 100 µM. Still for that read-out and setting: for `O=C1CSC(=O)N1` [THIAZOLIDINEDIONE] the value was 100 µM; for `CCn1c(=O)sn(C(C)C)c1=O`, 35 µM; for `Cn1sc(=O)n(-c2cccc3ccccc23)c1=O`, 2 µM. Same read-out and setting: then `O=C1CSC(=O)N1Cc1ccccc1`, with 100 µM. `O=C(c1ccccc1)n1c(=O)n(-c2ccccc2)c(=O)n1C(=O)c1ccccc1` came in with a half-maximal inhibitory concentration (IC50) in experiment [1] of 100 µM.

`Cn1sc(=O)n(-c2ccc(C(F)(F)F)cc2)c1=O`: the inhibition in experiment [2] was below 10%; in experiment [8], below 10%; in experiment [3], below 10%; in experiment [4], below 10%; in experiment [5], 17%; in experiment [6] it was 36%. Besides, in experiment [7], the inhibition was below 10%. In experiment [1], the IC50 came to 6 µM.

As to `Cn1sc(=O)n(-c2ccccc2)c1=O`, in experiment [1], the IC50 worked out at 2 µM.

In experiment [1], `COc1ccc(CCN2C(=O)CSC2=S)cc1` had an IC50 of 100 µM. On the same count and under the same terms, for `Cn1sc(=O)n(C2CCCCC2)c1=O` the value was 100 µM; for `O=C(Cn1c(=O)n(-c2ccccc2)c(=O)n1CC(=O)c1ccccc1)c1ccccc1`, 100 µM; for `O=C1CNC(=O)N1Cc1ccccc1`, 100 µM. Same read-out and setting: then `Cc1ccc(-n2c(=O)sn(C)c2=O)cc1`, with 5 µM; and `Cn1sc(=O)n(-c2ccc(Cl)cc2)c1=O`, with 4 µM. On the same count and under the same terms, for `Cn1c(=O)n(-c2ccccc2)c(=O)n1C` the value was 100 µM. `CCCn1sc(=O)n(CC)c1=O`: the IC50 in experiment [1] was determined as 10 µM. Consider `Cn1c(=O)ssc1=O`, for which the concentration for half-maximal inhibition (IC50) in experiment [1] turned out to be 100 µM.

For the compound `O=c1ssc(=O)n1-c1ccccc1`, the half-inhibitory concentration (IC50) in experiment [1] worked out at 12 µM. Still for that read-out and setting: for `COc1ccc(CCN2C(=O)C=CC2=O)cc1` the value was 3 µM; for `O=C1C=CC(=O)N1CCc1ccccc1`, 2 µM; for `NN1C(=O)CSC1=S` [AMINORHODANINE], 100 µM. For the compound `O=C1CCC(=O)C1`, the half-inhibitory concentration (IC50) in experiment [1] is above 100 µM. The same measure, in the same setting: then `O=c1ssc(=O)n1Cc1ccccc1`, with 12 µM. For the compound `CCOC(=O)Cn1c(=O)sn(C)c1=O`, the inhibition in experiment [2] is 19%; in experiment [8], below 10%; in experiment [3] it was below 10%; in experiment [4], 15%; in experiment [5], 19%; in experiment [6], 50%. In experiment [7], this compound returned an inhibition below 10%. This compound came in with an IC50 in experiment [1] of 2 µM.

The compound `CCn1sc(=O)n(-c2ccccc2)c1=O` showed a half-inhibitory concentration (IC50) in experiment [1] of 6 µM. Still for that read-out and setting: then `CCOC(=O)CN1C(=O)C=CC1=O`, with 3 µM. Same read-out and setting: then `Cn1sc(=O)n(-c2ccc(Br)cc2)c1=O`, with 1.1 µM. Take `O=c1sn(Cc2ccccc2)c(=O)n1Cc1ccccc1`: the inhibition in experiment [2] is below 10%; in experiment [8], 27%; in experiment [3] it was below 10%; in experiment [4] it was 35%; in experiment [5] it was below 10%; in experiment [6] it was 19%. The compound further came in with an inhibition in experiment [7] below 10%. This compound gave a half-maximal inhibitory concentration (IC50) in experiment [1] of 10 µM. Regarding `O=C1CCCN1Cc1ccccc1`, the IC50 in experiment [1] is above 100 µM. Still for that read-out and setting: then `COc1ccc(CN2C(=O)C=CC2=O)cc1`, with 2.5 µM. Consider `Cn1sc(=O)n(Cc2ccccc2)c1=O`, for which the inhibition in experiment [2] was below 10%; in experiment [8] it was 35%; in experiment [3], below 10%; in experiment [4], 16%; in experiment [5], 25%; in experiment [6], 20%. For the same compound, in experiment [7], the inhibition was below 10%. The compound `CCn1sc(=O)n(Cc2ccccc2)c1=O` [KRM-7777] came in with an IC50 in experiment [1] of 7 µM. The compound `Cn1sc(=O)n(-c2ccccc2Br)c1=O` registered an IC50 in experiment [1] of 6 µM. On the same count and under the same terms, for `O=C(CN1C(=O)CSC1=S)c1ccccc1` the value was 50 µM. Compound `O=C1CCC(=O)N1Cc1ccccc1` displayed an IC50 in experiment [1] above 50 µM. The same measure, in the same setting: for `CCn1c(=O)sn(C)c1=O` the value was 5 µM; for `CCn1sc(=O)n(CC)c1=O`, 25 µM; for `O=C1C=CC(=O)N1CCCCCc1ccccc1`, 3 µM. Same read-out and setting: then `O=C1C=CC(=O)C1`, with 12 µM; and `Cn1sc(=O)n(-c2ccc(F)cc2)c1=O`, with 4 µM.
